# Laboratory results reported in ChEMBL document CHEMBL1153722, “Design, synthesis, and characterization of peptide-based rab geranylgeranyl transferase inhibitors” (J Med Chem, 2009).
# Square brackets hold non-standard residues; d marks the D form. Peptide text beside a SMILES is read from it. * marks the point of attachment. Hydrocinnamoyl = O=C(CCc1ccccc1)*; pNA = O=[N+]([O-])c1ccc(N*)cc1; Undecanoyl = CCCCCCCCCCC(=O)*; pGlu = O=C1CC[C@@H](C(=O)O)N1; Ac6c = NC1(C(=O)O)CCCCC1; Cbz = O=C(OCc1ccccc1)*; NHBn = c1ccc(CN*)cc1; X1 = Fc1ccc(N*)cc1Cl; NHNH2 = NN*
# Species: Rattus norvegicus
# Experiment: Inhibition of rat recombinant Rab geranylgeranyltransferase at 100 uM in presence of canine Rab7 and rat REP1 NBD-FPP based continuous fluorimetric assay
# Summary of the method: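 Continuous fluorometric assay in 96/384-well format: 3 μM Rab7, 3 μM REP1, 9 μM NBD-FPP and 400 nM RabGGTase, with or without inhibitor. […] IC50 was calculated from three independent measurements.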
row,Structure (SMILES),inhibition [%]
1,COC(=O)[C@H](CCC(N)=O)NC(=O)[C@H](Cc1ccccc1)NC(=O)CNC(=O)CCc1ccccc1 (Hydrocinnamoyl-Gly-Phe-Gln-OMe),92
2,CCCCCCCCCCC(=O)N[C@@H](Cc1c[nH]cn1)C(=O)N[C@@H](Cc1c[nH]cn1)C(=O)N[C@@H](CO)C(=O)NOC(C)(C)C,52
3,O=C(CNC(=O)[C@H](Cc1cn(C(c2ccccc2)(c2ccccc2)c2ccccc2)cn1)NC(=O)c1coc(-c2ccccc2)n1)N[C@@H](Cc1cn(C(c2ccccc2)(c2ccccc2)c2ccccc2)cn1)C(=O)O,95
4,C=CCCCCCCCCCOC(=O)[C@H](CO)NC(=O)CNC(=O)[C@H](CO)NC(=O)/C=C/c1ccc(F)cc1,57
5,NC(=O)CC[C@H](NC(=O)[C@H](Cc1ccccc1)NC(=O)CNC(=O)CCc1ccccc1)C(=O)NCc1ccccc1 (Hydrocinnamoyl-Gly-Phe-Gln-NHBn),85
6,CCCCCCCCCCCOc1ccc(C(=O)N[C@@H](Cc2ccc(O)cc2)C(=O)N[C@@H](Cc2ccc(O)cc2)C(=O)N[C@@H](Cc2ccc(O)cc2)C(=O)OCCN)cc1,40
7,CN(CCc1ccccn1)C(=O)[C@H](Cc1ccc(O)cc1)NC(=O)CNC(=O)[C@H](Cc1c[nH]cn1)NC(=O)OCc1ccccc1,85
8,CCCCCc1ccc(/C=C/C(=O)N[C@H](Cc2cnc[nH]2)C(=O)N[C@@H](Cc2ccc(O)cc2)C(=O)N[C@@H](Cc2ccccc2)C(=O)O)cc1,17
9,O=C(N[C@@H](CO)C(=O)N[C@@H](Cc1ccccc1)C(=O)N[C@@H](CO)C(=O)Nc1ccc(F)cc1F)C(Br)C(Br)c1ccc(F)cc1 (some centres undefined),94
10,CCCCCc1ccc(CCC(=O)N[C@H](Cc2cnc[nH]2)C(=O)N[C@@H](Cc2ccc(O)cc2)C(=O)N[C@@H](Cc2ccccc2)C(=O)O)cc1,10
11,CCC/C=C\c1ccccc1/C=C/C(=O)N[C@H](Cc1ccc(O)cc1)C(=O)N(C)[C@@H](Cc1ccc(OC)cc1)C(=O)N(C)[C@@H](Cc1ccccc1)C(=O)OCc1c[nH]c(=O)[nH]c1=O,75
12,CCCCCCCCCCCOc1ccc(C(=O)N[C@@H](Cc2ccc(O)cc2)C(=O)N[C@@H](Cc2ccc(O)cc2)C(=O)N[C@@H](Cc2ccc(O)cc2)C(=O)N(C)OC)cc1,75
13,COC(=O)[C@H](CC(C)C)NC(=O)[C@H](COC(C)(C)C)NC(=O)[C@H](Cc1ccccc1)NC(=O)CCc1ccccc1,81
14,O=C(CCNC(=O)[C@H](Cc1c[nH]cn1)NC(=O)OCc1ccccc1)N[C@@H](Cc1ccc(O)cc1)C(=O)NCC(O)CO (some centres undefined),89
15,O=C(CCNC(=O)[C@H](Cc1c[nH]cn1)NC(=O)OCc1ccccc1)N[C@@H](Cc1ccc(O)cc1)C(=O)NCCCn1ccnc1,88
16,O=C(N[C@@H](Cc1ccc(O)cc1)C(=O)N[C@@H](Cc1ccc(O)cc1)C(=O)N[C@@H](Cc1ccc(O)cc1)C(=O)Nc1nccs1)c1ccc(F)cc1F,78
17,O=C(CCNC(=O)[C@H](Cc1c[nH]cn1)NC(=O)OCc1ccccc1)N[C@@H](Cc1ccc(O)cc1)C(=O)O,90
18,CCCCCCCCCCCOc1ccc(C(=O)N[C@@H](Cc2c[nH]cn2)C(=O)N[C@@H](Cc2ccc(O)cc2)C(=O)N[C@@H](Cc2ccccc2)C(N)=O)cc1,81

row,Structure (SMILES),inhibition [%]
1,CCCCCCCCCCC(=O)N[C@@H](Cc1ccc(O)cc1)C(=O)N[C@@H](Cc1c[nH]cn1)C(=O)N[C@@H](Cc1ccc(O)cc1)C(=O)NOC(C)(C)C,79
2,O=C(N[C@@H](Cc1cnc[nH]1)C(=O)N[C@@H](Cc1ccccc1)C(=O)N[C@@H](Cc1ccc(O)cc1)C(=O)O)OCc1ccc([N+](=O)[O-])cc1,61
3,Nc1ccccc1NC(=O)[C@H](Cc1ccc(O)cc1)NC(=O)CCNC(=O)[C@H](Cc1c[nH]cn1)NC(=O)OCc1ccccc1,80
4,C[C@H](NC(=O)c1coc(-c2ccccc2)n1)C(=O)NCC(=O)N[C@@H](Cc1c[nH]cn1)C(=O)Nc1ccc(F)cc1F,76
5,CC(C)C[C@H](NC(=O)/C=C/c1ccccc1)C(=O)N[C@@H](Cc1ccc(Br)cc1)C(=O)N[C@@H](Cc1ccccc1)C(=O)OCc1ccccc1,55
6,CCCCCCCCCCC(=O)N[C@@H](Cc1ccc(O)cc1)C(=O)N[C@@H](Cc1c[nH]cn1)C(=O)N[C@@H](Cc1c[nH]cn1)C(=O)NOC(C)(C)C,47
7,CCCCCCCCCCCCCCCC(=O)N[C@@H](Cc1ccc(O)cc1)C(=O)N[C@@H](Cc1ccc(O)cc1)C(=O)N[C@@H](Cc1ccc(O)cc1)C(=O)OCCN,110
8,CCCCCCCCCCC(=O)N[C@@H](Cc1c[nH]cn1)C(=O)N[C@@H](Cc1ccccc1)C(=O)N[C@@H](Cc1ccc(O)cc1)C(=O)OCCN,61
9,CCCCCCCCCCCOc1ccc(C(=O)N[C@@H](Cc2c[nH]cn2)C(=O)N[C@@H](Cc2c[nH]cn2)C(=O)N[C@@H](Cc2c[nH]cn2)C(=O)OCCN)cc1,101
10,O=C(CNC(=O)[C@H](Cc1c[nH]cn1)NC(=O)OCc1ccccc1)N[C@@H](Cc1ccc(O)cc1)C(=O)O (Cbz-His-Gly-Tyr-OH),75
11,CCCCCCCCCCC(=O)N[C@@H](Cc1c[nH]cn1)C(=O)N[C@@H](Cc1c[nH]cn1)C(=O)N[C@@H](Cc1ccc(O)cc1)C(=O)OC (Undecanoyl-His-His-Tyr-OMe),64
12,Cc1nc(C)c(C(=O)OC[C@H](NC(=O)[C@H](Cc2ccccc2)NC(=O)[C@H](CO)NC(=O)c2coc(-c3ccccc3)n2)C(=O)O)o1,84
13,CCCCCCCCCCCC(=O)N[C@@H](Cc1ccc(O)cc1)C(=O)N[C@@H](Cc1c[nH]cn1)C(=O)N[C@@H](Cc1c[nH]cn1)C(=O)N(C)CCc1ccccn1,54
14,O=C(/C=C/c1ccccc1)N[C@@H](Cc1ccccc1)C(=O)N[C@@H](Cc1ccccc1)C(=O)N[C@@H](Cc1ccc(O)cc1)C(=O)O,50
15,COC(=O)[C@H](CO)NC(=O)[C@H](Cc1ccccc1)NC(=O)[C@H](CO)NC(=O)CCc1ccccc1 (Hydrocinnamoyl-Ser-Phe-Ser-OMe),90
16,CCCCCCCCCCCC(=O)N[C@@H](Cc1c[nH]cn1)C(=O)N[C@@H](Cc1c[nH]cn1)C(=O)N[C@@H](CO)C(=O)Nc1ccccc1N,88
17,O=C(N[C@@H](Cc1ccc(O)cc1)C(=O)N[C@@H](Cc1ccc(O)cc1)C(=O)N[C@@H](Cc1ccc(O)cc1)C(=O)OCCCn1ccnc1)c1ccc(F)cc1F,96
18,CCCCCCCCCCCOc1ccc(C(=O)N[C@@H](Cc2c[nH]cn2)C(=O)N[C@@H](Cc2ccc(O)cc2)C(=O)N[C@@H](Cc2ccccc2)C(=O)NCCCCN)cc1,127

# More lines, now with the values ahead:
row,inhibition [%],Structure (SMILES)
1,56,CCCCCCCCCCCOc1ccc(C(=O)N[C@@H](Cc2c[nH]cn2)C(=O)N[C@@H](Cc2ccc(O)cc2)C(=O)N[C@@H](Cc2ccccc2)C(=O)NC2CCCCC2)cc1
2,44,C[C@H](NC(=O)CCc1ccccc1)C(=O)N[C@@H](Cc1ccccc1)C(=O)N[C@@H](CCC(N)=O)C(=O)OCCCCO
3,74,O=C(CNC(=O)[C@H](Cc1ccc(O)cc1)NC(=O)c1ccc(F)cc1)N[C@@H](Cc1ccc(O)cc1)C(=O)NC1CCCCC1
4,117,CC(=O)Nc1cc(C(=O)N2CCC[C@H]2C(=O)N[C@@H](C(=O)N[C@@H](CCC(=O)O)C(=O)NC2CCCCC2)C(C)C)ccc1[N+](=O)[O-]
5,105,CC(C)C[C@H](NC(=O)[C@@H]1CCC(=O)N1)C(=O)N[C@@H](CCCCN)C(=O)NC1(C(=O)Nc2ccc(F)c(Cl)c2)CCCCC1 ([pGlu]LK[Ac6c]-X1)
6,92,CC[C@H](C)[C@H](NC(=O)c1ccc(-c2ccccc2)cc1)C(=O)N[C@@H](C(=O)N[C@@H](CCC(N)=O)C(=O)N1CCOCC1)C(C)C
7,93,NNC(=O)[C@H](CCC(N)=O)NC(=O)[C@H](Cc1ccccc1)NC(=O)CNC(=O)CCc1ccccc1 (Hydrocinnamoyl-Gly-Phe-Gln-NHNH2)
8,101,COC(=O)[C@H](CCC(=O)O)NC(=O)[C@H](C)NC(=O)[C@@H](NC(=O)c1ccc(-c2ccccc2)cc1)[C@@H](C)O
9,85,CC(C)CCNC(=O)[C@H](CO)NC(=O)CNC(=O)[C@H](CO)NC(=O)/C=C/c1ccc(F)cc1
10,95,C[C@@H](NC(=O)CCc1ccccc1)C(=O)N[C@@H](Cc1ccccc1)C(=O)N[C@@H](CCC(N)=O)C(N)=O
11,93,NC(=O)CC[C@H](NC(=O)[C@H](Cc1ccccc1)NC(=O)[C@H](CO)NC(=O)CCc1ccccc1)C(=O)Nc1ccc([N+](=O)[O-])cc1 (Hydrocinnamoyl-Ser-Phe-Gln-pNA)
12,96,C[C@H](NC(=O)CCc1ccccc1)C(=O)N[C@@H](Cc1ccccc1)C(=O)N[C@@H](CCC(N)=O)C(=O)Nc1nccs1
13,107,CC#CCOC(=O)[C@H](Cc1ccccc1)NC(=O)[C@H](CC(C)C)NC(=O)[C@@H]1CCCN1C(=O)/C=C/c1ccccc1
14,80,CC(C)C[C@H](NC(=O)[C@@H]1CCCN1C(=O)/C=C/c1ccccc1)C(=O)N[C@@H](Cc1ccccc1)C(=O)O
15,98,C[C@@H](NC(=O)CCc1ccccc1)C(=O)N[C@@H](Cc1ccccc1)C(=O)N[C@@H](CCC(=O)O)C(=O)NCCO
16,81,CC[C@H](C)[C@H](NC(=O)CCc1ccc(F)cc1)C(=O)N[C@@H](C)C(=O)N[C@@H](CCC(N)=O)C(=O)NNc1ccccc1
17,83,C[C@@H](O)[C@H](NC(=O)/C=C/c1ccccc1)C(=O)N[C@@H](Cc1ccccc1)C(=O)N[C@@H](CCC(N)=O)C(=O)Nc1cccc(Br)n1
18,113,C[C@@H](O)[C@H](NC(=O)C(Br)C(Br)c1ccccc1)C(=O)N[C@@H](Cc1ccccc1)C(=O)N[C@@H](CCC(N)=O)C(=O)Nc1cccc(Br)n1 (some centres undefined)
19,83,CC[C@H](C)[C@H](NC(=O)/C=C/c1ccc(F)cc1)C(=O)N[C@@H](C)C(=O)N[C@@H](CCC(N)=O)C(=O)O
20,82,CC(C)C[C@H](NC(=O)[C@@H]1CCCN1C(=O)/C=C/c1ccccc1)C(=O)N[C@@H](Cc1ccccc1)C(=O)NC1CCCCC1
21,100,CC[C@H](C)[C@H](NC(=O)c1ccc(-c2ccccc2)cc1)C(=O)N[C@@H](C(=O)N[C@@H](CCC(N)=O)C(=O)N1CCCCC1)C(C)C
22,95,Cc1nc(C)c(C(=O)OC[C@H](NC(=O)[C@H](C)NC(=O)[C@H](COC(=O)c2oc(C)nc2C)NC(=O)c2coc(-c3ccccc3)n2)C(=O)O)o1
23,99,NC(=O)CC[C@H](NC(=O)[C@H](Cc1ccccc1)NC(=O)[C@H](CO)NC(=O)CCc1ccccc1)C(=O)NC1CCCCC1
